4 compounds from ChEMBL document CHEMBL5214901 (J Med Chem, 2021) can be followed below.

The target in one test is Integrin alpha-V/beta-6 (Homo sapiens, UniProt P06756+P18564). Kind of test: Inhibition of human recombinant integrin alphavbeta6 incubated for 1 hr by ELISA assay. The format is protein-complex assay.
Test [1] deals with Human alphaherpesvirus 1. Kind of test: Antiviral activity against HSV-1 R8102 infected in HEK293T cells assessed as inhibition of viral replication using ONPG as substrate incubated for 1 hrs followed by viral infection measured after 90 mins by microplate reader analysis. Type of test: functional, organism-based. To be noted: dose <= 1000.0 µM, DDE = dose-dependent effect. The method in brief:
(§1)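 Peptides were dissolved at 10 mM (stock) in serum-free DMEM and neutralized with Tris-HCl. 293T cells (low endogenous αvβ6/αvβ8) were pretreated with increasing peptide concentrations for 1 h at 37 °C. Cells were then infected with lacZ-reporter R8102 at MOI 5 PFU/cell for 90 min at 37 °C with peptide. After rinsing, cells were incubated 8 h without peptide. Infection was read as β-galactosidase activity with ONPG; triplicate, SD.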

The subject of test [2] is Human alphaherpesvirus 1. Kind of test: Antiviral activity against HSV-1 K26GFP infected in J cells expressing nectin1 plus alphavbeta6 integrin at 700 uM incubated for 48 hrs followed by viral infection measured after 16 hrs by fluorescent microscopy. Type of test: functional, organism-based. Particulars: time 64.0 hrs. The method in brief:
(§2)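 J cells were transfected with nectin1 (75 ng DNA/24 well) plus αv+β6, αv+β8, or both integrin plasmids (300 ng each). Total DNA was made up to 675 ng with Erb-2 plasmid. At 48 h, cells got 700 μM peptide for 1 h at 37 °C, then K26GFP at 1 PFU/cell for 90 min with peptide. Acid wash (pH 3), then 16 h without peptide. EGFP was read by fluorescence microscopy and flow cytometry MFI (≥10 000 events); triplicates ± SD.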

Test [3] relates to Human alphaherpesvirus 1. The test is described as follows: Antiviral activity against HSV-1 R8102 infected in HEK293T cells assessed as inhibition of viral replication at 500 to 1000 uM using ONPG as substrate incubated for 1 hrs followed by viral infection measured after 90 mins by microplate reader analysis relative to control. Type of test: functional. More on the design: scale not given: the % may be the effect or the level left. Particulars: dose 500-1000 µM. The method in brief: as §1

In test [4] the test system is Human alphaherpesvirus 1. Kind of test: Antiviral activity against HSV-1 K26GFP infected in J cells expressing nectin1 plus alphavbeta6/alphavbeta8 integrin at 700 uM incubated for 48 hrs followed by viral infection measured after 16 hrs by fluorescent microscopy. Type of test: functional, organism-based. To be noted: time 64.0 hrs. In a few lines:
as §2

Test [5] concerns Human alphaherpesvirus 1. The test is described as follows: Antiviral activity against HSV-1 K26GFP infected in J cells expressing nectin1 plus alphavbeta8 integrin at 700 uM incubated for 48 hrs followed by viral infection measured after 16 hrs by fluorescent microscopy. The format is functional, organism-based. To be noted: time 64.0 hrs. The method in brief:
as §2

The subject of test [6] is Human alphaherpesvirus 1. Kind of test: Antiviral activity against HSV-1 K26GFP infected in J cells expressing nectin1 plus alphavbeta6/alphavbeta8 integrin assessed as alphavbeta6/alphavbeta8 receptor internalization at 700 uM incubated for 1 hrs followed by viral infection by flow cytometry assay. Type of test: functional, organism-based. In a few lines:
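Transfected J cells expressed nectin1 plus both αvβ6 and αvβ8 (48 h post-transfection) and were treated with 700 μM peptide for 1 h at 37 °C. Surface β6 and β8 were stained for 1 h at 4 °C with APC-conjugated mAbs outside the RGD-binding site. Nectin1 was stained with R1.302 plus APC secondary. Read-out was flow cytometry APC MFI of gated cells, ≥10 000 events; triplicates ± SD.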
(In general: Flow cytometry measures light scatter and fluorescence of single cells or particles in a stream.)

Test [7] concerns Human alphaherpesvirus 1. The test is described as follows: Inhibition of HSV-1 soluble gH binding to alphavbeta6/alphavbeta8 integrin expressed in […] J cells at 700 uM incubated for 1 hr by flow cytometry assay. The format is cell-based. The method in brief: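 J cells were transfected with nectin1 plus αvβ6 and αvβ8 and, 48 h later, exposed to 700 μM peptide for 1 h at 37 °C. They were then incubated for 1 h at 4 °C with 2 μM One-STrEP-tagged soluble gH in DMEM/5% FBS/30 mM HEPES. Soluble gB served as the control protein. Binding was detected with PE-Strep-Tactin (1 h, 4 °C) as flow cytometry MFI (≥10 000 events); triplicates ± SD.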

pIC50: −log10 of the molar value. Activity calls are given as the source filed them. The calls are words filed in the database; no cut-off is given here. Some results are limits rather than exact numbers.

Integrin alpha-V/beta-6, sequence (P06756 31-889 limits assumed): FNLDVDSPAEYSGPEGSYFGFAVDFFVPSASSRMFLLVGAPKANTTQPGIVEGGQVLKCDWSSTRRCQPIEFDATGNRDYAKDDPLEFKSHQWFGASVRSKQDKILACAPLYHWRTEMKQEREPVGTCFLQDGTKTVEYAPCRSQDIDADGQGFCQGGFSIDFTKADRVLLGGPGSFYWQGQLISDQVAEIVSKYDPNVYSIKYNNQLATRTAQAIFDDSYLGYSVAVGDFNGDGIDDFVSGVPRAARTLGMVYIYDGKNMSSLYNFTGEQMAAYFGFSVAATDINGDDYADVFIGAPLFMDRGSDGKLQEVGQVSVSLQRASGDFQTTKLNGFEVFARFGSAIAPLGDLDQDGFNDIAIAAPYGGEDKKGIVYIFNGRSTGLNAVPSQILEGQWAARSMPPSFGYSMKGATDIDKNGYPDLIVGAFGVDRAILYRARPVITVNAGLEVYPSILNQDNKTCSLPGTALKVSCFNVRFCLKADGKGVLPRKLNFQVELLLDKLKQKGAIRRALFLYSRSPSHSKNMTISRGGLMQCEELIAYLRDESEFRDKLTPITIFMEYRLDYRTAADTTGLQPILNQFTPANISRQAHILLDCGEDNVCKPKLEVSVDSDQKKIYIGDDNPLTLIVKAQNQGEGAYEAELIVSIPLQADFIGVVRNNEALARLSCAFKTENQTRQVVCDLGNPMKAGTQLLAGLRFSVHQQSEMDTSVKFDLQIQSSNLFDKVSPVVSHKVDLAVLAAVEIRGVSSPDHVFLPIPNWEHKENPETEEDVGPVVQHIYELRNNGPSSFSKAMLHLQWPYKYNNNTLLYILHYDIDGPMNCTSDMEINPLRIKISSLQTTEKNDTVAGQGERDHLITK
Integrin alpha-V/beta-6, sequence (P06756 891-1048 limits assumed): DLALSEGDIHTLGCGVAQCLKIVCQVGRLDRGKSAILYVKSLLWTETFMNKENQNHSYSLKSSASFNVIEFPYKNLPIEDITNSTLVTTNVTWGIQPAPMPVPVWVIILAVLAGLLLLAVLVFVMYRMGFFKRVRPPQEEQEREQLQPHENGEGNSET
Integrin alpha-V/beta-6, sequence (P18564 22-788 limits assumed): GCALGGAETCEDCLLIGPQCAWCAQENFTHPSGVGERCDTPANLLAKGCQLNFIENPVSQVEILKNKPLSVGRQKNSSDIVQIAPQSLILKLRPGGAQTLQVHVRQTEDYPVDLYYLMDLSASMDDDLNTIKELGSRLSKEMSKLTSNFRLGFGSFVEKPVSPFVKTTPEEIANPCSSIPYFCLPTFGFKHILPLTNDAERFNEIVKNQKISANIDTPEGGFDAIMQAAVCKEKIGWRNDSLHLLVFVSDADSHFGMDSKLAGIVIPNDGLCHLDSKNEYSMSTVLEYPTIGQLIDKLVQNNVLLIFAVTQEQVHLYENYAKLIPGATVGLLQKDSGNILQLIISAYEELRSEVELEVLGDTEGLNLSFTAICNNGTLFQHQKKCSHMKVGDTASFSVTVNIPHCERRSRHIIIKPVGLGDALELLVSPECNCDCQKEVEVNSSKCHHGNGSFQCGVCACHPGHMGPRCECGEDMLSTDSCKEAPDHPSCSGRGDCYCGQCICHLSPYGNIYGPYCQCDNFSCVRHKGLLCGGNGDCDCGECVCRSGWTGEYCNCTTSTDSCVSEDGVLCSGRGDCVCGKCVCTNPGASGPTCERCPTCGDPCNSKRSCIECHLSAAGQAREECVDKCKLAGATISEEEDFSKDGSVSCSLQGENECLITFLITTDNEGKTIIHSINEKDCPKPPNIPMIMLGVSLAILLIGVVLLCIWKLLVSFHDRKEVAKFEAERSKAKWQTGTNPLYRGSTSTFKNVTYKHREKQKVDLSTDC

Turning to `CN1C(=O)CNC(=O)[C@H](CCCNC(=N)N)NC(=O)CC[C@@H](C(N)=O)NC(=O)[C@H](C2CCCCC2)NC(=O)[C@@H]1CC(=O)O`, the pIC50 – broadly, the IC50 on a negative log10 scale, so that one unit is a factor of ten – at Integrin alpha-V/beta-6 is under 5.30.

Take `CC(C)C[C@H](NC(=O)[C@H](CO)NC(=O)[C@H](CC(=O)O)NC(=O)[C@H](CC(C)C)NC(=O)[C@H](CC(=O)O)NC(=O)[C@@H](NC(=O)[C@@H](N)CCCNC(=N)N)[C@@H](C)O)C(=O)N[C@@H](CCCNC(=N)N)C(=O)N[C@H](C(=O)O)[C@@H](C)O`: on Integrin alpha-V/beta-6, the pIC50 is 7.42.

On to `N=C(N)NCCC[C@@H]1NC(=O)CC[C@@H](C(N)=O)NC(=O)[C@H](C2CCCCC2)NC(=O)[C@H](CC(=O)O)NC(=O)CNC1=O`, for which the Activity result with Human alphaherpesvirus 1 [1] is “Dde”. Also, the result in the test with Human alphaherpesvirus 1 [2] was Active.

In the case of `CN1C(=O)[C@H](C2CCCCC2)NC(=O)[C@H](CC(=O)O)NC(=O)CNC(=O)[C@H](CCCNC(=N)N)NC(=O)CC[C@H]1C(N)=O`, the Activity result in the test on Human alphaherpesvirus 1 [1] is “Dde”; in the test on Human alphaherpesvirus 1 [3], 70%. Besides, the result in the test on Human alphaherpesvirus 1 [4], in the test with Human alphaherpesvirus 1 [2], with Human alphaherpesvirus 1 [5] and in the test on Human alphaherpesvirus 1 [6] was Active. Moreover, the inhibition entry in the test with Human alphaherpesvirus 1 [7] was “Active”.
